# hERG rescue – hERG (human) protection from proarrhythmic block; actives 0.51% (n = 310,000); activation (rescue from dofetilide block), less the hit threshold, % at 10 µM; CHO-hERG, FluxOR thallium flux, dofetilide IC70 present; Q12809;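 active = activation above the mean of controls blocked by dofetilide plus 5 SD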;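 note: thallium influx through hERG after potassium depolarization seen as dye fluorescence rise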
# KCNQ1 block – inhibitors of human KCNQ1 potassium channel | P51787 | CHO-K1 KCNQ1, FluxOR thallium flux fluorescence; stronger effect = higher value | B-score at 10 µM | actives 1.3% (n = 310,000) | AID 2642;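 active = compounds whose thallium flux B-score, printed positive for inhibition, exceeds three library SD while starting fluorescence stays within three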;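 note: channel opened by potassium depolarization with thallium stimulus after 20 min compound exposure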
# Cl transport mod – modulates chloride dependent transport by human KCC2; Q9H2X9; KCC2 cells, thallium flux FluoZin-2 fluorescence; B-score of Tl+ flux slope (higher = more flux/activation; lower = inhibition) at 10 µM; actives 2.2% (n = 190,000);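 active = thallium flux slope and its plate-corrected score both differing from the plate sample mean at a set confidence after two filtering rounds, in either direction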;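 note: slope of fluorescence scaled to starting intensity during 10 to 20 s after thallium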
# KCNQ1 act – human KCNQ1 channel potentiation or activation. actives 0.35% (n = 310,000). CHO-K1 KCNQ1, thallium flux FluxOR fluorescence; stronger effect = higher value. B-score at 10 µM. P51787. AID 2648;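 active = fluorescence ratio B-score, a plate-corrected score, at least three library SD, with initial intensity B-score within 5 SD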
#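 Medium – assay buffer, equal DMSO in all wells · Material – CHO-K1 cell line with stable KCNQ1 potassium channel expression · Signal – kinetic FluxOR thallium fluorescence, 10-s 1-Hz baseline, 110-s post-stimulus read · Compound – single concentration per compound, DMSO matched to controls · Schedule – 37 °C overnight plating, 90-min dark dye load, 20-min compound pretreatment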
# KCNK9 block – human KCNK9 channel inhibition; HEK293 KCNK9, FluxOR thallium flux fluorescence; stronger effect = lower value; B-score at 10 µM; actives 1.2% (n = 310,000); AID 488922;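 active = ratio B-score over 3 SD below the library mean, with starting fluorescence within 5 SD of its mean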;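 note: negative B-score means less thallium flux so channel inhibition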
# Target sequence (Q9NPC2 whole entry, looked up): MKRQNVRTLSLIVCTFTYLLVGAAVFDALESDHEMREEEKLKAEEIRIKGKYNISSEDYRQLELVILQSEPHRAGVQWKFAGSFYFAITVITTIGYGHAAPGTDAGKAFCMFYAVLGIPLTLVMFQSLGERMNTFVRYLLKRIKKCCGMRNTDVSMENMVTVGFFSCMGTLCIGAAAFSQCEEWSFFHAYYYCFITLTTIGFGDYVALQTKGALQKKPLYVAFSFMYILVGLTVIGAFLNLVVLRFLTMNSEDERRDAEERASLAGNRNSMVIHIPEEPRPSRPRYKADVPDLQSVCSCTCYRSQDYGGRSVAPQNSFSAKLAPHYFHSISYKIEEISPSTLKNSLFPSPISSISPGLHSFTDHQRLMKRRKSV
# KCNK3 block – human KCNK3 channel inhibition, primary screen; AID 602410; O14649; CHO-KCNK3 thallium flux, FluxOR fluorescence; stronger effect = lower value; B-score at 10 µM; actives 0.84% (n = 340,000);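 active = B-score under library mean minus 4 SD, starting fluorescence ratio at most library mean plus 5 SD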;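 note: more negative B-score means stronger inhibition of thallium flux through KCNK3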
# KCNK9 inh conf – confirmation of human KCNK9 potassium channel inhibitors; shares compounds with KCNK9 block; actives 43% (n = 4,900); inhibition, % at 10 µM; HEK293 KCNK9 cells, FluxOR thallium flux fluorescence;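 active = thallium signal inhibited by more than 5 SD of the compound-free buffer control wells, on both duplicate plates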;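 note: 0% = assay buffer control wells without compound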
# Kir2-1 spec – selectivity of KCNK9 modulators against mouse Kir2.1; shares compounds with KCNK9 block; inhibition, % at 10 µM; actives 4% (n = 4,900); Kir2.1 cells, FluxOR thallium flux fluorescence;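 active = thallium signal drop more than 5 SD beyond the mean of the no-compound control wells, seen in both duplicate plates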;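 note: signal is fluorescence rise after thallium addition divided by baseline fluorescence; plate controls were assay buffer only for no effect and full block by chlorpromazine control for full effect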
# HEK293 Tl ctr – non-induced cell nonspecific activity of KCNK9 modulators | shares compounds with KCNK9 block | inhibition, % at 10 µM | non-induced KCNK9-HEK293, FluxOR thallium flux | actives 40% (n = 4,900);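 active = thallium signal drop beyond 5 SD of the untreated control mean, on both duplicate plates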;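 note: plate controls were buffer only IC0 wells for no effect and SID17386958 at its maximal inhibitory level for full effect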
# An asterisk follows results filed as active; i = inactive; . = no result given. Only some compounds are listed: those with a hit (about 4.1% of all), similar ones and a draw of the others.
SMILES,hERG rescue,KCNQ1 block,Cl transport mod,KCNQ1 act,KCNK9 block,KCNK3 block,KCNK9 inh conf,Kir2-1 spec,HEK293 Tl ctr
O=C(O)c1cccc(CN2C(=O)S/C(=C/c3cccc([N+](=O)[O-])c3)C2=O)c1,-16,i,-1.4,i,i,i,i,i,i
CCOC(=O)c1cc(-c2ccccc2)sc1NC(=O)C(C)C,-7,i,0.38,i,i,i,.,.,.
COc1ccc(Cl)cc1NC(=O)CN(C)C(C)C(=O)NC(=O)NC1CCCCC1 (stereo not drawn),-16,i,.,i,i,i,i,i,i
COCCN1Cc2cccc(C(=O)Nc3ccc(-c4nc5ccccc5[nH]4)cc3)c2C1=O,-6,i,0.07,i,i,i,.,.,.
Cc1cc(Cl)ccc1C(=O)C1CCCN(C(=O)c2cnn(C(C)C)c2)C1 (stereo not drawn),-5,i,.,i,i,i,i,i,i
O=c1[nH]c2cc3c(cc2cc1C(c1nnnn1CC1CCCO1)N1CCCC1)OCO3 (stereo not drawn),-8,i,1.1,i,i,i,.,.,.
C=CCN1CCc2cc(O)c(O)cc2C(c2ccccc2)C1 (stereo not drawn),.,.,.,.,.,i,.,.,.
NS(=O)(=O)c1cnccc1Oc1cccc(Cl)c1,-3,i,.,i,i,i,.,.,.
Cc1cc(C)c(C(=O)N2CCCC(Nc3ccc(C)c(C)c3)C2)o1 (stereo not drawn),-9,i,.,i,i,i,i,i,i
CCOC(=O)/C(=C/C=C1\Sc2cc(OCC)c(OCC)cc2N1CC)C(C)=O,-46,i,i,i,i,i,.,.,.
CCc1nc(Sc2nnnn2-c2ccccc2)c2c3c(sc2n1)CCCC3,-5,i,-1.1,i,i,i,i,i,i
Cc1ccc(S(=O)(=O)n2nccc2-c2c(-c3ccc(Cl)cc3)noc2C)cc1,-7,i,0.49,i,-12*,i,i,i,36%*
CCOc1cc(CC(=O)N[C@@H](CC(C)C)c2ccccc2N2CCCCC2)ccc1C(=O)O,-6,i,-1.4,i,i,i,.,.,.
CCC(=O)Nc1cccc(C2=NN(c3ccccc3)C(c3ccc(OC)cc3)C2)c1 (stereo not drawn),-5,i,.,i,-13*,i,52%*,i,40%*
CC(C)c1ccc(OCc2ccc(C(=O)N3CCN(c4ccccn4)CC3)cc2)cc1,-8,6*,0.1,i,i,i,i,i,i
Cc1ccc(/C=N/N2CCN(C3c4ccccc4-c4ccccc43)CC2)s1,-5,i,-0.48,i,i,i,i,i,i
CC(C)C[C@@H](CN1CCC[C@@H]1CN1C(=O)C(=O)NC[C@@H]1Cc1ccccc1)N1C[C@H](Cc2ccccc2)N(CC2CCCCCC2)C(=O)C1=O,.,.,.,.,.,i,.,.,.
Cc1ccc(-c2c(C)sc3ncn(CC(=O)N4CCOCC4)c(=O)c23)cc1C,-12,i,0.5,i,i,i,i,i,i
CC(=O)Nc1sc(-c2ccccc2)nc1-c1ccccc1,-6,i,0.046,i,i,i,.,.,.
CC(C)(C)OC(=O)[C@H](Cc1ccccc1)NC(=O)c1nc[nH]c1C(=O)N1CCc2ccccc2C1,-12,i,.,i,i,i,i,i,i
Cc1oc(-c2ccc(-c3ccccc3)cc2)nc1CN(CCO)C(C)C,-12,i,.,i,i,i,.,.,.
Cn1c(=O)[nH]c(=O)c2c1nc(NCc1ccccc1)n2Cc1ccc(F)cc1,-3,i,.,i,i,i,.,.,.
COc1ccccc1/C=C/C1(C(=O)NC2CCCC2)CC(=O)N1c1ccc(C)cc1 (stereo not drawn),-21,i,0.49,i,-9.8*,i,i,i,40%*

# Screening data from PubChem.
